According to ChEMBL document CHEMBL4118063, “Design, synthesis and evaluation of aromatic heterocyclic derivatives as potent antifungal agents” (Eur J Med Chem, 2017):
Values after ≈ are worked out from the molar mass of the structure shown.

Legend:
Candida albicans [1] = assay: Antifungal activity against Candida albicans CPCC 400523 by broth microdilution method; assay type: functional
Outline: (§1)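 Serial twofold-style dilution in growth medium per NCCLS broth microdilution guidelines. Compounds dissolved in DMSO before dilution. Fluconazole and itraconazole served as positive controls. MIC was read as the lowest concentration that prevents visible fungal growth.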

Candida albicans [2] = assay: Antifungal activity against Candida albicans ATCC SC5314 by broth microdilution method; assay type: functional; outline: as §1
Cryptococcus neoformans = assay: Antifungal activity against Cryptococcus neoformans cgmcc 2.3161 by broth microdilution method; assay type: functional; outline: as §1
Candida tropicalis = assay: Antifungal activity against Candida tropicalis cgmcc 2.3739 by broth microdilution method; assay type: functional; outline: as §1
Aspergillus fumigatus = assay: Antifungal activity against Aspergillus fumigatus GIM 3.524 by broth microdilution method; assay type: functional; outline: as §1
Candida albicans [3] = assay: Antifungal activity against fluconazole-resistant Candida albicans strain 100 by broth microdilution method; assay type: functional
Outline: (§2)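 Broth serial dilution in 96-well plates per NCCLS guidelines; compounds dissolved in DMSO and serially diluted into growth medium; MIC taken as lowest concentration inhibiting visible fungal growth. Fluconazole-resistant clinical C. albicans isolates 100 and 103; fluconazole and itraconazole as positive controls.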

Candida albicans [4] = assay: Antifungal activity against fluconazole-resistant Candida albicans strain 103 by broth microdilution method; assay type: functional; outline: as §2
[5] = target: T1, Lanosterol 14-alpha demethylase (Candida albicans (strain SC5314 / ATCC MYA-2876) (Yeast), UniProt P10613); assay: Inhibition of CYP51 in Candida albicans ATCC SC5314 assessed as decrease in ergosterol content by GS-MS analysis
[6] = target: T1, Lanosterol 14-alpha demethylase; assay: Inhibition of CYP51 in Candida albicans ATCC SC5314 assessed as increase in lanosterol content by GS-MS analysis
[7] = target: T1, Lanosterol 14-alpha demethylase; assay: Inhibition of CYP51 in Candida albicans ATCC SC5314 assessed as increase in eburicol content by GS-MS analysis
[8] = target: T1, Lanosterol 14-alpha demethylase; assay: Inhibition of CYP51 in Candida albicans ATCC SC5314 assessed as ergosterol content at 0.03125 ug/ml by GS-MS analysis relative to total sterols (reference value: 98.7%); parameters: scale not given: the % may be the effect or the level left
[9] = target: T1, Lanosterol 14-alpha demethylase; assay: Inhibition of CYP51 in Candida albicans ATCC SC5314 assessed as ergosterol content at 0.125 ug/ml by GS-MS analysis relative to total sterols (reference value: 98.7%); parameters: scale not given: the % may be the effect or the level left
[10] = target: T1, Lanosterol 14-alpha demethylase; assay: Inhibition of CYP51 in Candida albicans ATCC SC5314 assessed as ergosterol content at 0.5 ug/ml by GS-MS analysis relative to total sterols (reference value: 98.7%); parameters: scale not given: the % may be the effect or the level left; conditions: at 0.5 µg/mL
[11] = target: T1, Lanosterol 14-alpha demethylase; assay: Inhibition of CYP51 in Candida albicans ATCC SC5314 assessed as ergosterol content at 2 ug/ml by GS-MS analysis relative to total sterols (reference value: 98.7%); parameters: scale not given: the % may be the effect or the level left; conditions: at 2 µg/mL
[12] = target: T1, Lanosterol 14-alpha demethylase; assay: Inhibition of CYP51 in Candida albicans ATCC SC5314 assessed as ergosterol content at 8 ug/ml by GS-MS analysis relative to total sterols (reference value: 98.7%); parameters: scale not given: the % may be the effect or the level left; conditions: at 8 µg/mL
[13] = target: T1, Lanosterol 14-alpha demethylase; assay: Inhibition of CYP51 in Candida albicans ATCC SC5314 assessed as obtusifoliol content at 0.03125 ug/ml by GS-MS analysis relative to total sterols (reference value: 0.6%); parameters: scale not given: the % may be the effect or the level left
[14] = target: T1, Lanosterol 14-alpha demethylase; assay: Inhibition of CYP51 in Candida albicans ATCC SC5314 assessed as obtusifoliol content at 0.125 ug/ml by GS-MS analysis relative to total sterols (reference value: 0.6%); parameters: scale not given: the % may be the effect or the level left
[15] = target: T1, Lanosterol 14-alpha demethylase; assay: Inhibition of CYP51 in Candida albicans ATCC SC5314 assessed as obtusifoliol content at 0.5 ug/ml by GS-MS analysis relative to total sterols (reference value: 0.6%); parameters: scale not given: the % may be the effect or the level left; conditions: at 0.5 µg/mL
[16] = target: T1, Lanosterol 14-alpha demethylase; assay: Inhibition of CYP51 in Candida albicans ATCC SC5314 assessed as obtusifoliol content at 2 ug/ml by GS-MS analysis relative to total sterols (reference value: 0.6%); parameters: scale not given: the % may be the effect or the level left; conditions: at 2 µg/mL
[17] = target: T1, Lanosterol 14-alpha demethylase; assay: Inhibition of CYP51 in Candida albicans ATCC SC5314 assessed as obtusifoliol content at 8 ug/ml by GS-MS analysis relative to total sterols (reference value: 0.6%); parameters: scale not given: the % may be the effect or the level left; conditions: at 8 µg/mL
[18] = target: T1, Lanosterol 14-alpha demethylase; assay: Inhibition of CYP51 in Candida albicans ATCC SC5314 assessed as lanosterol content at 0.125 ug/ml by GS-MS analysis relative to total sterols; parameters: scale not given: the % may be the effect or the level left
[19] = target: T1, Lanosterol 14-alpha demethylase; assay: Inhibition of CYP51 in Candida albicans ATCC SC5314 assessed as lanosterol content at 0.5 ug/ml by GS-MS analysis relative to total sterols; parameters: scale not given: the % may be the effect or the level left; conditions: at 0.5 µg/mL
[20] = target: T1, Lanosterol 14-alpha demethylase; assay: Inhibition of CYP51 in Candida albicans ATCC SC5314 assessed as lanosterol content at 2 ug/ml by GS-MS analysis relative to total sterols; parameters: scale not given: the % may be the effect or the level left; conditions: at 2 µg/mL
[21] = target: T1, Lanosterol 14-alpha demethylase; assay: Inhibition of CYP51 in Candida albicans ATCC SC5314 assessed as lanosterol content at 8 ug/ml by GS-MS analysis relative to total sterols; parameters: scale not given: the % may be the effect or the level left; conditions: at 8 µg/mL
[22] = target: T1, Lanosterol 14-alpha demethylase; assay: Inhibition of CYP51 in Candida albicans ATCC SC5314 assessed as eburicol content at 0.03125 ug/ml by GS-MS analysis relative to total sterols (reference value: 0.4%); parameters: scale not given: the % may be the effect or the level left
[23] = target: T1, Lanosterol 14-alpha demethylase; assay: Inhibition of CYP51 in Candida albicans ATCC SC5314 assessed as eburicol content at 0.125 ug/ml by GS-MS analysis relative to total sterols (reference value: 0.4%); parameters: scale not given: the % may be the effect or the level left
[24] = target: T1, Lanosterol 14-alpha demethylase; assay: Inhibition of CYP51 in Candida albicans ATCC SC5314 assessed as eburicol content at 0.5 ug/ml by GS-MS analysis relative to total sterols (reference value: 0.4%); parameters: scale not given: the % may be the effect or the level left; conditions: at 0.5 µg/mL
[25] = target: T1, Lanosterol 14-alpha demethylase; assay: Inhibition of CYP51 in Candida albicans ATCC SC5314 assessed as eburicol content at 2 ug/ml by GS-MS analysis relative to total sterols (reference value: 0.4%); parameters: scale not given: the % may be the effect or the level left; conditions: at 2 µg/mL
[26] = target: T1, Lanosterol 14-alpha demethylase; assay: Inhibition of CYP51 in Candida albicans ATCC SC5314 assessed as eburicol content at 8 ug/ml by GS-MS analysis relative to total sterols (reference value: 0.4%); parameters: scale not given: the % may be the effect or the level left; conditions: at 8 µg/mL
[27] = Metabolic stability in human plasma assessed as parent compound remaining at 60 mins; assay type: ADME, cell-free; conditions: read-out: Stability
[28] = Metabolic stability in human plasma assessed as parent compound remaining at 120 mins; assay type: ADME, cell-free; conditions: read-out: Stability
[29] = target: T1, Lanosterol 14-alpha demethylase; assay: Inhibition of CYP51 in Candida albicans ATCC SC5314 assessed as 4,4-dimethyl zymosterol content at 2 ug/ml by GS-MS analysis relative to total sterols; parameters: scale not given: the % may be the effect or the level left
Outline: (§3)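 C. albicans SC5314 cells exposed to drug at 0.03125–8 µg/mL alongside untreated and fluconazole-treated cells; sterols extracted and analysed by GC-MS with cholesterol as internal standard; each sterol expressed as percent of total sterols.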

[30] = target: T1, Lanosterol 14-alpha demethylase; assay: Inhibition of CYP51 in Candida albicans ATCC SC5314 assessed as 4,4-dimethyl zymosterol content at 8 ug/ml by GS-MS analysis relative to total sterols; parameters: scale not given: the % may be the effect or the level left; outline: as §3

T1 sequence (P10613 whole entry): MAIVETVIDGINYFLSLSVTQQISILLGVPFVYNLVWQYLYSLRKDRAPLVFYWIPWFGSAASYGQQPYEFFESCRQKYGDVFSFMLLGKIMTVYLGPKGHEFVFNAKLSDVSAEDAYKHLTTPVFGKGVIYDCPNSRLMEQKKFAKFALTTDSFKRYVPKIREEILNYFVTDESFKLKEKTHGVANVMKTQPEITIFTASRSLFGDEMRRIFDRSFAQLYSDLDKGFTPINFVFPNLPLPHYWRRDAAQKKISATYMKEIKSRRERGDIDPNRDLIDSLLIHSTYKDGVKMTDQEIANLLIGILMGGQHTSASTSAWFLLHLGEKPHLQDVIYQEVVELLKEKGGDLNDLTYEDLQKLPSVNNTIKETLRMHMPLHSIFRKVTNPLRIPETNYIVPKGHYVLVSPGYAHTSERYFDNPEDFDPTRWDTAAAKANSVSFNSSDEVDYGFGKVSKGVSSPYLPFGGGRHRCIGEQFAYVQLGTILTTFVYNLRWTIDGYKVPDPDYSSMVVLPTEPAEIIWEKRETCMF

Structure (SMILES)	MIC (Candida albicans [1]) [µg/mL]	MIC (Candida albicans [2]) [µg/mL]	MIC (Cryptococcus neoformans) [µg/mL]	MIC (Candida tropicalis) [µg/mL]	MIC (Aspergillus fumigatus) [µg/mL]	MIC (Candida albicans [3]) [µg/mL]	MIC (Candida albicans [4]) [µg/mL]	inhibition (INH) [5]	inhibition (INH) [6]	inhibition (INH) [7]	Activity [8] [%]	Activity [9] [%]	Activity [10] [%]	Activity [11] [%]	Activity [12] [%]	Activity [13] [%]	Activity [14] [%]	Activity [15] [%]	Activity [16] [%]	Activity [17] [%]	also measured
CC(C)OC(=O)[C@H](Cn1ccnc1)NC(=O)c1cc(-c2ccccc2F)on1	0.25 (≈ 0.647 µM)	0.0625 (≈ 0.162 µM)	0.5 (≈ 1.29 µM)	0.0312 (≈ 0.0809 µM)	4 (≈ 10.4 µM)	1 (≈ 2.59 µM)	1 (≈ 2.59 µM)	Dose-dependent effect	Dose-dependent effect	Dose-dependent effect	93.9	85.9	30.8	5.4	0.7	4.3	6.9	6.9	9.2	8.9	Activity [18]: 2.2%; Activity [19]: 16.7%; Activity [20]: 22%; Activity [21]: 26.7%; Activity [22]: 1.7%; Activity [23]: 4.9%; Activity [24]: 45.6%; Activity [25]: 63.3%; Activity [26]: 63.7%; remaining at 1 h [27]: 95.3%; remaining at 2 h [28]: 91.8%
OC(Cn1cncn1)(Cn1cncn1)c1ccc(F)cc1F [FLUCONAZOLE]	2 (≈ 6.53 µM)	1 (≈ 3.27 µM)	4 (≈ 13.1 µM)	0.25 (≈ 0.816 µM)	16 (≈ 52.2 µM)	> 64	> 64	Dose-dependent effect	Dose-dependent effect	Dose-dependent effect	95.6	88.7	81.4	18.2	1.7	3.6	8.9	6.9	16.1	13.3	Activity [18]: 0.4%; Activity [19]: 4.5%; Activity [20]: 23%; Activity [21]: 34.8%; Activity [22]: 0.8%; Activity [23]: 2%; Activity [24]: 7.2%; Activity [25]: 27%; Activity [26]: 37.2%; Activity [29]: 15.7%; Activity [30]: 13%
